Measured values reported in ChEMBL document CHEMBL1142960, “Synthesis and structure-activity relationships for 2,4-dinitrobenzamide-5-mustards as prodrugs for the Escherichia coli nfsB nitroreductase in gene therapy” (J Med Chem, 2007).
pIC50: −log10 of the molar value. Values after ≈ are worked out from the molar mass of the structure shown.

Test system: not listed separately
Test: Partition coefficient at pH 7.4 by shake-flask method
Format: physicochemical
Conditions: octanol/water
Outline: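 Octanol-water partition coefficient by shake-flask at pH 7.4, reported with SEM.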

SMILES	logD
NC(=O)c1cc(N(CCOS(N)(=O)=O)CCOS(N)(=O)=O)c([N+](=O)[O-])cc1[N+](=O)[O-]	-0.95
CS(=O)(=O)OCCN(CCBr)c1cc(C(=O)NCCO)c([N+](=O)[O-])cc1[N+](=O)[O-]	0.46
NC(=O)c1cc(N(CCI)CCI)c([N+](=O)[O-])cc1[N+](=O)[O-]	2.41

Test system: V79
Test: Antiproliferative activity against chinese hamster wild-type V79 NTR-ve cells after 18 hrs
Format: functional, cell-based
Conditions: Cricetulus griseus, V79, 18 h

SMILES	pIC50
NC(=O)c1cc(N(CCOS(N)(=O)=O)CCOS(N)(=O)=O)c([N+](=O)[O-])cc1[N+](=O)[O-]	3.19
CS(=O)(=O)OCCN(CCBr)c1cc(C(=O)NCCO)c([N+](=O)[O-])cc1[N+](=O)[O-]	3.20
NC(=O)c1cc(N(CCI)CCI)c([N+](=O)[O-])cc1[N+](=O)[O-]	4.96

Test system: V79
Test: Antiproliferative activity against chinese hamster V79 NTRpuro cells after 18 hrs
Format: functional, cell-based
Conditions: Cricetulus griseus, V79, 18 h

SMILES	pIC50
NC(=O)c1cc(N(CCOS(N)(=O)=O)CCOS(N)(=O)=O)c([N+](=O)[O-])cc1[N+](=O)[O-]	6.06
CS(=O)(=O)OCCN(CCBr)c1cc(C(=O)NCCO)c([N+](=O)[O-])cc1[N+](=O)[O-]	6.00
NC(=O)c1cc(N(CCI)CCI)c([N+](=O)[O-])cc1[N+](=O)[O-]	6.70

Test system: V79
Test: Selectivity ratio of IC50 for V79 NTR-ve cells to IC50 for V79 NTRpuro cells
Format: functional, Cricetulus griseus
Conditions: not given

SMILES	Ratio IC50
NC(=O)c1cc(N(CCOS(N)(=O)=O)CCOS(N)(=O)=O)c([N+](=O)[O-])cc1[N+](=O)[O-]	788
CS(=O)(=O)OCCN(CCBr)c1cc(C(=O)NCCO)c([N+](=O)[O-])cc1[N+](=O)[O-]	620
NC(=O)c1cc(N(CCI)CCI)c([N+](=O)[O-])cc1[N+](=O)[O-]	54

Test system: EMT6
Test: Antiproliferative activity against mouse wild type EMT6 NTR-ve cells after 18 hrs
Format: functional, cell-based
Conditions: EMT6, 18 h

SMILES	pIC50
NC(=O)c1cc(N(CCOS(N)(=O)=O)CCOS(N)(=O)=O)c([N+](=O)[O-])cc1[N+](=O)[O-]	3.11
CS(=O)(=O)OCCN(CCBr)c1cc(C(=O)NCCO)c([N+](=O)[O-])cc1[N+](=O)[O-]	3.66
NC(=O)c1cc(N(CCI)CCI)c([N+](=O)[O-])cc1[N+](=O)[O-]	4.60

Test system: EMT6
Test: Antiproliferative activity against mouse EMT6 NTRpuro cells after 18 hrs
Format: functional, cell-based
Conditions: EMT6, 18 h

SMILES	pIC50
NC(=O)c1cc(N(CCOS(N)(=O)=O)CCOS(N)(=O)=O)c([N+](=O)[O-])cc1[N+](=O)[O-]	5.80
CS(=O)(=O)OCCN(CCBr)c1cc(C(=O)NCCO)c([N+](=O)[O-])cc1[N+](=O)[O-]	6.70
NC(=O)c1cc(N(CCI)CCI)c([N+](=O)[O-])cc1[N+](=O)[O-]	7.10

Test system: EMT6
Test: Selectivity ratio of IC50 for EMT6 NTR-ve cells to IC50 forEMT6 NTRpuro cells
Format: functional, Mus musculus
Conditions: not given

SMILES	Ratio IC50
NC(=O)c1cc(N(CCOS(N)(=O)=O)CCOS(N)(=O)=O)c([N+](=O)[O-])cc1[N+](=O)[O-]	491
CS(=O)(=O)OCCN(CCBr)c1cc(C(=O)NCCO)c([N+](=O)[O-])cc1[N+](=O)[O-]	1330
NC(=O)c1cc(N(CCI)CCI)c([N+](=O)[O-])cc1[N+](=O)[O-]	332

Test system: WiDr
Test: Antiproliferative activity against human wild type WiDr NTR-ve cells after 18 hrs
Format: functional, cell-based
Conditions: not given

SMILES	pIC50
NC(=O)c1cc(N(CCOS(N)(=O)=O)CCOS(N)(=O)=O)c([N+](=O)[O-])cc1[N+](=O)[O-]	3.36
CS(=O)(=O)OCCN(CCBr)c1cc(C(=O)NCCO)c([N+](=O)[O-])cc1[N+](=O)[O-]	3.71
NC(=O)c1cc(N(CCI)CCI)c([N+](=O)[O-])cc1[N+](=O)[O-]	4.82

Test system: WiDr
Test: Antiproliferative activity against human WiDr NTRneo cells after 18 hrs
Format: functional, cell-based
Conditions: not given

SMILES	pIC50
NC(=O)c1cc(N(CCOS(N)(=O)=O)CCOS(N)(=O)=O)c([N+](=O)[O-])cc1[N+](=O)[O-]	5.72
CS(=O)(=O)OCCN(CCBr)c1cc(C(=O)NCCO)c([N+](=O)[O-])cc1[N+](=O)[O-]	6.11
NC(=O)c1cc(N(CCI)CCI)c([N+](=O)[O-])cc1[N+](=O)[O-]	6.52

Test system: WiDr
Test: Selectivity ratio of IC50 for WiDr NTR-ve cells to IC50 for WiDr NTRneo cells
Format: functional, Homo sapiens
Conditions: not given

SMILES	Ratio IC50
NC(=O)c1cc(N(CCOS(N)(=O)=O)CCOS(N)(=O)=O)c([N+](=O)[O-])cc1[N+](=O)[O-]	227
CS(=O)(=O)OCCN(CCBr)c1cc(C(=O)NCCO)c([N+](=O)[O-])cc1[N+](=O)[O-]	250
NC(=O)c1cc(N(CCI)CCI)c([N+](=O)[O-])cc1[N+](=O)[O-]	50

Test system: not listed separately
Test: Antiproliferative activity against human wild type Skov3 NTR-ve cells after 18 hrs
Format: functional, cell-based
Conditions: not given

SMILES	pIC50
NC(=O)c1cc(N(CCOS(N)(=O)=O)CCOS(N)(=O)=O)c([N+](=O)[O-])cc1[N+](=O)[O-]	3.06
CS(=O)(=O)OCCN(CCBr)c1cc(C(=O)NCCO)c([N+](=O)[O-])cc1[N+](=O)[O-]	3.54
NC(=O)c1cc(N(CCI)CCI)c([N+](=O)[O-])cc1[N+](=O)[O-]	4.52

Test system: V79
Test: Clonogenic survival of V79 NTRoua cells after 5 hrs by MCL assay
Format: functional, Cricetulus griseus
Conditions: not given

SMILES	Activity
NC(=O)c1cc(N(CCOS(N)(=O)=O)CCOS(N)(=O)=O)c([N+](=O)[O-])cc1[N+](=O)[O-]	>1800 µM
NC(=O)c1cc(N(CCI)CCI)c([N+](=O)[O-])cc1[N+](=O)[O-]	>20 µM

Test system: not listed separately
Test: Antiproliferative activity against human Skov3 NTRneo cells after 18 hrs
Format: functional, cell-based
Conditions: SK-OV-3, 18 h

SMILES	pIC50
NC(=O)c1cc(N(CCOS(N)(=O)=O)CCOS(N)(=O)=O)c([N+](=O)[O-])cc1[N+](=O)[O-]	5.41
CS(=O)(=O)OCCN(CCBr)c1cc(C(=O)NCCO)c([N+](=O)[O-])cc1[N+](=O)[O-]	6.21
NC(=O)c1cc(N(CCI)CCI)c([N+](=O)[O-])cc1[N+](=O)[O-]	6.37

Test system: not listed separately
Test: Selectivity ratio of IC50 for Skov3 NTR-ve cells to IC50 for Skov3 NTRneo cells
Format: functional, Homo sapiens
Conditions: not given

SMILES	Ratio IC50
NC(=O)c1cc(N(CCOS(N)(=O)=O)CCOS(N)(=O)=O)c([N+](=O)[O-])cc1[N+](=O)[O-]	265
CS(=O)(=O)OCCN(CCBr)c1cc(C(=O)NCCO)c([N+](=O)[O-])cc1[N+](=O)[O-]	467
NC(=O)c1cc(N(CCI)CCI)c([N+](=O)[O-])cc1[N+](=O)[O-]	71

Test system: V79
Test: Clonogenic survival of 3% V79 NTRpuro cells in co-cultures with 97% V79 NTRoua after 5 hrs by MCL assay
Format: functional, Cricetulus griseus
Conditions: not given
Outline: (§1)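 Multicellular layer cocultures of 3% V79-NTRpuro activators and 97% V79oua NTR-ve targets (ouabain-resistant), exposed to prodrug for 5 h. MCLs were then trypsin-dissociated and plated in ouabain or puromycin selective media for clonogenic survival. C10 (10% survival) interpolated for activators and targets; AC/TC ratio derived. Mean with SEM or range over independent experiments.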

SMILES	Activity
NC(=O)c1cc(N(CCOS(N)(=O)=O)CCOS(N)(=O)=O)c([N+](=O)[O-])cc1[N+](=O)[O-]	9.5 µM
NC(=O)c1cc(N(CCI)CCI)c([N+](=O)[O-])cc1[N+](=O)[O-]	1.65 µM

Test system: V79
Test: Clonogenic survival of 97% V79 NTRoua cells in co-cultures with 3% V79 NTRpuro cells after 5 hrs by MCL assay
Format: functional, Cricetulus griseus
Conditions: not given
Outline: as §1

SMILES	Activity
NC(=O)c1cc(N(CCOS(N)(=O)=O)CCOS(N)(=O)=O)c([N+](=O)[O-])cc1[N+](=O)[O-]	800 µM
NC(=O)c1cc(N(CCI)CCI)c([N+](=O)[O-])cc1[N+](=O)[O-]	2 µM

Test system: not listed separately
Test: Toxicity in ip dosed CD1 nude mouse in DMA/PEG
Format: organism-based
Conditions: in vivo
Outline: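 Maximum tolerated dose (MTD) determined in CD-1 nude mice after a single i.p. injection of prodrug, given in the vehicle named in each line.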

SMILES	MTD
NC(=O)c1cc(N(CCI)CCI)c([N+](=O)[O-])cc1[N+](=O)[O-]	200 µmol/kg

Test system: EMT6
Test: Antitumor activity against mixed mouse EMT6/EMT6 NTRpuro cells injected in CD1 nude mouse assessed as cell kill at 200 umol/kg, ip in DMA/PEG after 18 hrs
Format: functional
Conditions: not given

SMILES	LCK
NC(=O)c1cc(N(CCI)CCI)c([N+](=O)[O-])cc1[N+](=O)[O-]	1.48

Test system: WiDr
Test: Antitumor activity against human 100% WiDr NTRneo tumor cells injected in CD1 nude mouse assessed as growth delay at 200 umol/kg, ip in DMA/PEG
Format: functional
Conditions: not given
Outline: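 WiDr-NTRneo tumours (100% NTR+ve, or 1:9 NTR+ve:NTR-ve mixtures) in CD-1 nude mice, given a single i.p. dose at MTD. Read-out is median growth delay to 15 mm mean diameter, plus tumours not palpable 100 days after treatment. Aziridine given at 200 µmol/kg as positive control in every experiment.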

SMILES	Activity
NC(=O)c1cc(N(CCI)CCI)c([N+](=O)[O-])cc1[N+](=O)[O-]	8 days

Test system: not listed separately
Test: Solubility in alpha MEM
Format: physicochemical
Conditions: not given
Outline: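 Solubility (mM) in α-MEM with 5% fetal calf serum at ambient temperature, measured by HPLC.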

SMILES	solubility
NC(=O)c1cc(N(CCOS(N)(=O)=O)CCOS(N)(=O)=O)c([N+](=O)[O-])cc1[N+](=O)[O-]	1800 µM (≈ 850 µg/mL)
CS(=O)(=O)OCCN(CCBr)c1cc(C(=O)NCCO)c([N+](=O)[O-])cc1[N+](=O)[O-]	1700 µM (≈ 849 µg/mL)
NC(=O)c1cc(N(CCI)CCI)c([N+](=O)[O-])cc1[N+](=O)[O-]	40 µM (≈ 21.4 µg/mL)

Test system: not listed separately
Test: Stability in alpha MEM at 37 degC after 24 hrs
Format: physicochemical
Conditions: read-out: Stability
Outline: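 Percent parent compound remaining, by HPLC, after holding in α-MEM with 5% fetal calf serum at 37 °C for 24 h.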

SMILES	remaining at 24 h
NC(=O)c1cc(N(CCOS(N)(=O)=O)CCOS(N)(=O)=O)c([N+](=O)[O-])cc1[N+](=O)[O-]	95%
CS(=O)(=O)OCCN(CCBr)c1cc(C(=O)NCCO)c([N+](=O)[O-])cc1[N+](=O)[O-]	70%
NC(=O)c1cc(N(CCI)CCI)c([N+](=O)[O-])cc1[N+](=O)[O-]	69%
